Here are results for 167 variants from the RNAGym collection of RNA variant scans (doi:10.1126/science.aae0568).

This sample holds only a part of the variants without activity. Bounds are passed on as bounds.

B1: tRNA (parent)
chain: GUUCCGUUGGCGUAAUGGUAACGCGUCUCCCUCCUAAGGAGAAGACUGCGGGUUCGAGUCCCGUACGGAACG

In this series the parent is B1. Kind of series: yeast fitness relative to wild type (ratio to wild type); higher = fitter; tRNA-Arg(CCU), competitive growth, 37 C, YPD. The procedure, abridged:
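Changes in genotype frequencies gave Darwinian fitness relative to wild type. Frequencies were read by 100-nucleotide paired-end sequencing of gene amplicons before and after pooled Saccharomyces cerevisiae strains, carrying tRNA-Arg(CCU) gene variants at the native locus, were competed in YPD at 37°C for 24 hours in six replicates. A genotype was kept only with ≥ 100 starting reads, and estimates < 0.5 were set to 0.5.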
As to U3C C27U A69U, the yeast fitness worked out at 0.806.

Regarding U3C A43U A45G A69C, the yeast fitness was at most 0.5.

Regarding U3C C34A, the yeast fitness amounted to 0.665.

For U3C C34U, the yeast fitness amounted to 0.789.

In the case of U3C A69C, the yeast fitness turned out to be 0.967.

Consider U3C G38C A65U C66U, for which the yeast fitness was determined as 0.555.

For U3C G6A G18C A45U G68A, the yeast fitness is at most 0.5.

As for U3C C46U U54A, the yeast fitness is at most 0.5.

Turning to U3C C5G C11G, the yeast fitness was at most 0.5.

With U3C G6C A14U G25A G38A U47A A69C, the yeast fitness is at most 0.5.

Regarding U3C C11A, the yeast fitness stood at 0.65.

As for U3C C11G, the yeast fitness amounted to 0.608.

Take U3C C46A G56A: the yeast fitness stood at 0.699.

For the variant U3C G10C C11G C24G, the yeast fitness is at most 0.5.

With U3C G17C A40G U54C, the yeast fitness was found to be 0.59.

As to U3C A40U G58A, the yeast fitness stood at 1.02.

With U3C G9C C46U, the yeast fitness was 0.567.

As to U3C G6A C30U G39A A45G C46U C49G, the yeast fitness was at most 0.5.

Consider U3C C30U C33G, for which the yeast fitness is at most 0.5.

Turning to U3C C24A C62A A65C, the yeast fitness was at most 0.5.

With U3C G25A G68C A69G, the yeast fitness is 1.08.

On to U3C C31G U59A, for which the yeast fitness is at most 0.5.

For the variant U3C C30A C61U, the yeast fitness stood at 0.678.

For the variant U3C C46U A69U, the yeast fitness came to 0.789.

With U3C C5G C24A, the yeast fitness was at most 0.5.

With U3C A57U, the yeast fitness was 0.713.

Consider U3C G23A C30U C33A G41C A42U, for which the yeast fitness was at most 0.5.

For U3C C4A A36U A43U, the yeast fitness was at most 0.5.

Regarding U3C G12A A37C A45U G48C C66U G67C A70G, the yeast fitness was at most 0.5.

Turning to U3C C31G, the yeast fitness was 0.86.

In the case of U3C C31U, the yeast fitness is 0.891.

On to U3C G6A G18C C30U C31U G48A C55G G67A, for which the yeast fitness was at most 0.5.

For the variant U3C G44C C60G, the yeast fitness turned out to be 0.562.

As for U3C G39C A43G G44C A45U C49G G67C, the yeast fitness is at most 0.5.

For the variant U3C C31U G48A, the yeast fitness worked out at 0.734.

As to U3C G12A C31G U59A, the yeast fitness is 0.537.

On to U3C C24A C29U G67U, for which the yeast fitness came to 0.522.

Take U3C C60A: the yeast fitness worked out at 0.619.

Consider U3C C33G C55U, for which the yeast fitness was at most 0.5.

Take U3C C30G: the yeast fitness was 0.677.

Consider U3C C11A C27G C33A, for which the yeast fitness was determined as 0.579.

In the case of U3C C22A A70C, the yeast fitness worked out at 0.607.

Regarding U3C C49G U59A, the yeast fitness was at most 0.5.

Turning to U3C C29G C46U C49U U59G A65U G68A, the yeast fitness was at most 0.5.

Take U3C G10C C27U: the yeast fitness is at most 0.5.

Turning to U3C G12A A20C G23C G56C A65C G68A, the yeast fitness was at most 0.5.

In the case of U3C G9C C11U C30G C55A A69C, the yeast fitness is at most 0.5.

As to U3C C11A C31A, the yeast fitness stood at 0.556.

In the case of U3C A40C A45G C46A, the yeast fitness was at most 0.5.

Turning to U3C C22G A70U, the yeast fitness was 0.8.

In the case of U3C C29G C30G A37C G39A, the yeast fitness is at most 0.5.

Take U3C C4G U8G C34U A37G: the yeast fitness was at most 0.5.

For the variant U3C C55G G68C, the yeast fitness is at most 0.5.

As for U3C G50A C61U, the yeast fitness came to 0.671.

As to U3C C4G A20G A43G, the yeast fitness was at most 0.5.

On to U3C C11A C27G C33A C46A, for which the yeast fitness was determined as 0.541.

For the variant U3C C22A C33A, the yeast fitness is at most 0.5.

As to U3C C62G, the yeast fitness was found to be 0.853.

On to U3C C5U C22U A40U A43U, for which the yeast fitness was at most 0.5.

For the variant U3C C22G A69U, the yeast fitness was 0.667.

For the variant U3C C46A G58C, the yeast fitness is 1.04.

As to U3C G12A U28C A37C A45U G48C, the yeast fitness was at most 0.5.

For the variant U3C C4U A70U, the yeast fitness is 0.841.

U3C C5U C33G C34U G38C U47A: the yeast fitness was at most 0.5.

Consider U3C C46G A69U, for which the yeast fitness turned out to be 0.807.

Regarding U3C C30A G51A, the yeast fitness amounted to 0.602.

Regarding U3C C34A A37C G39A A45G C62U, the yeast fitness turned out to be 0.534.

Regarding U3C C31U A70G, the yeast fitness was found to be 0.812.

For U3C C11U G17A C49U, the yeast fitness is at most 0.5.

Turning to U3C C24G A43C G48A G58A G68C, the yeast fitness was at most 0.5.

On to U3C C49U A70C, for which the yeast fitness turned out to be 0.751.

As for U3C C24G C33G C66U, the yeast fitness was at most 0.5.

In the case of U3C C31U A69U, the yeast fitness is 0.782.

Turning to U3C C46G C62A, the yeast fitness was 0.564.

Consider U3C G25A A42C, for which the yeast fitness is at most 0.5.

In the case of U3C C60A C66U, the yeast fitness was 0.651.

For U3C C31G G51C, the yeast fitness amounted to 0.55.

For U3C G6C A14U G25A G38A U47A C60G A70G, the yeast fitness turned out to be 0.51.

As for U3C G9A U19C, the yeast fitness turned out to be 0.816.

Regarding U3C G12A A37C A45U G48C, the yeast fitness is 0.591.

U3C G18A U32G A37G A43C G51A: the yeast fitness was at most 0.5.

Turning to U3C G12A C29G C34U A36C G56C, the yeast fitness was at most 0.5.

On to U3C C4U A57G, for which the yeast fitness worked out at 0.677.

U3C C11U G18C C66U: the yeast fitness was 0.516.

U3C C5G C34U: the yeast fitness is at most 0.5.

With U3C G12C A20G A43G C61U, the yeast fitness was at most 0.5.

As to U3C C31U G44A, the yeast fitness was 0.721.

Regarding U3C G10A U13C G58C, the yeast fitness was at most 0.5.

On to U3C C4U G10A C30U C49U, for which the yeast fitness amounted to 0.598.

With U3C C22G C29A A42C, the yeast fitness is at most 0.5.

Take U3C C62U U64A: the yeast fitness was at most 0.5.

As for U3C G6A A14G G18C C30U C31U G48A C55G, the yeast fitness was at most 0.5.

On to U3C C4U C24G C49U C60U C61A, for which the yeast fitness was at most 0.5.

With U3C C5G A14U A43G G67C, the yeast fitness was at most 0.5.

With U3C C46U, the yeast fitness was 0.892.

For U3C A43U, the yeast fitness amounted to 0.987.

Regarding U3C A43G, the yeast fitness was found to be 0.999.

Consider U3C A40U G63A A65G, for which the yeast fitness worked out at 0.549.

In the case of U3C C24U C55G A70U, the yeast fitness was at most 0.5.

Turning to U3C C5A C55A C60A, the yeast fitness was at most 0.5.

With U3C A40G, the yeast fitness worked out at 0.929.

U3C G56C: the yeast fitness was found to be 0.67.

As to U3C G9C A70U, the yeast fitness was at most 0.5.

Regarding U3C C27G C33G A42G A45G, the yeast fitness is at most 0.5.

As for U3C C27G G39A C46U G67A, the yeast fitness was at most 0.5.

Regarding U3C C31G A57G, the yeast fitness was determined as 0.589.

As for U3C G9C C11U C30G A43C, the yeast fitness is 0.519.

On to U3C C5U A37U C49U U53C, for which the yeast fitness was 0.597.

With U3C G51C C66U, the yeast fitness is at most 0.5.

In the case of U3C G10A A40C C55G, the yeast fitness was at most 0.5.

For the variant U3C C34A G44A G52A U53C C55U, the yeast fitness is 0.527.

As for U3C G9A A69C, the yeast fitness amounted to 0.905.

As to U3C G10C C22U C55G, the yeast fitness was at most 0.5.

In the case of U3C C62G G68A, the yeast fitness was at most 0.5.

On to U3C G9A G17A, for which the yeast fitness worked out at 0.798.

Regarding U3C G44C U59A, the yeast fitness was at most 0.5.

Turning to U3C C46U A65U, the yeast fitness was 0.739.

Take U3C C4G U7C A21C G23C C55A U64A A65C: the yeast fitness was at most 0.5.

Consider U3C C4G, for which the yeast fitness amounted to 0.891.

As to U3C G38C A57U A70G, the yeast fitness is 0.622.

Take U3C A40U C49A: the yeast fitness is 0.577.

As to U3C C4U A43U G58A, the yeast fitness is at most 0.5.

As for U3C G9C C30G A43C, the yeast fitness was at most 0.5.

For the variant U3C C22G C61U A65U, the yeast fitness was 0.596.

As to U3C G9A A65G, the yeast fitness was 0.888.

As for U3C C5U A37G A43C C62U, the yeast fitness was at most 0.5.

For the variant U3C C11A C31A G68C, the yeast fitness turned out to be 0.582.

In the case of U3C C30U C46A U54A A57G, the yeast fitness is at most 0.5.

For U3C G48A U54A, the yeast fitness was determined as 0.534.

Turning to U3C C5G A15C C27G A69U, the yeast fitness was at most 0.5.

In the case of U3C C11G G41C, the yeast fitness was at most 0.5.

U3C G12C A20U C22G G50A C61A: the yeast fitness is at most 0.5.

In the case of U3C C11A U19G C24A A40C A45U, the yeast fitness was at most 0.5.

As to U3C C29U, the yeast fitness came to 0.844.

U3C C29G: the yeast fitness stood at 0.679.

In the case of U3C C55G, the yeast fitness amounted to 0.619.

Take U3C C5G G67U: the yeast fitness stood at 0.542.

U3C G25C G41C C46U A65U: the yeast fitness was at most 0.5.

As for U3C C5G G17A A40C U59C, the yeast fitness was at most 0.5.

U3C C62U G67A: the yeast fitness amounted to 0.587.

Turning to U3C G12A C29G C34U A36C C61A, the yeast fitness worked out at 0.587.

As to U3C C11U A14C A21U A36C G58C, the yeast fitness amounted to 0.562.

Consider U3C C5G A21U A42C A70G, for which the yeast fitness was determined as 0.542.

U3C C5A A15U A20G: the yeast fitness is at most 0.5.

Regarding U3C C55A A65U, the yeast fitness was at most 0.5.

Regarding U3C G48C G67C, the yeast fitness is at most 0.5.

For the variant U3C G23A U35G A42G, the yeast fitness is at most 0.5.

Turning to U3C G23C C27G G39A C66U, the yeast fitness was at most 0.5.

In the case of U3C C30A A69U, the yeast fitness was 0.745.

With U3C A42G, the yeast fitness is 0.883.

Turning to U3C A42C, the yeast fitness was 0.85.

Take U3C A42U: the yeast fitness came out at 0.9.

In the case of U3C C30G A43C G67C, the yeast fitness was at most 0.5.

With U3C C4U C55U, the yeast fitness was 0.699.

Consider U3C C31U G67C, for which the yeast fitness stood at 0.797.

Regarding U3C C11G A37G, the yeast fitness was 0.563.

In the case of U3C G12A U28C G48C G63C, the yeast fitness is at most 0.5.

For the variant U3C A40C A45C, the yeast fitness turned out to be 0.502.

As to U3C C5A C11G A20U G25C U32A, the yeast fitness was at most 0.5.

With U3C G10A C22A C24G U54C, the yeast fitness was at most 0.5.

For the variant U3C C31U G52C, the yeast fitness turned out to be 0.591.

For U3C C46A G48A C66U, the yeast fitness was 0.629.

In the case of U3C C4U A69U A70U, the yeast fitness is at most 0.5.

Turning to U3C G41C, the yeast fitness is 0.824.

For U3C G41A, the yeast fitness was determined as 0.879.

In the case of U3C C33G C60A, the yeast fitness is at most 0.5.

For U3C C24U A42C, the yeast fitness turned out to be 0.663.
